Data as given in ChEMBL document CHEMBL3774372, “Design, physico-chemical properties and biological evaluation of some new N-[(phenoxy)alkyl]- and N-{2-[2-(phenoxy)ethoxy]ethyl}aminoalkanols as anticonvulsant agents” (Bioorg Med Chem, 2016).

Columns and labels:
[1] = tested on: Rattus norvegicus; test: Neurotoxicity in rat at 30 mg/kg, ip after 4 hrs by rotarod test; assay type: toxicity, organism-based; details: in vivo
[2] = tested on: Mus musculus; test: Neurotoxicity in mouse at 300 mg/kg, ip after 0.5 hrs by rotarod test; assay type: toxicity, organism-based; details: in vivo
Method in brief: (§1)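 Mice were dosed ip with compound suspended in 0.5% methylcellulose. Rotarod: a 1 in. knurled rod turning at 6 rpm. Neurotoxicity was scored as failure to stay on the rod for at least 1 min in each of three trials. Results are given as the number of animals affected out of the number tested.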

[3] = tested on: Rattus norvegicus; test: Neurotoxicity in rat at 30 mg/kg, po after 0.5 hrs by rotarod test; assay type: toxicity, organism-based; details: in vivo
[4] = tested on: Rattus norvegicus; test: Neurotoxicity in rat at 30 mg/kg, po after 1 hr by rotarod test; assay type: toxicity, organism-based; details: in vivo
[5] = tested on: Rattus norvegicus; test: Neurotoxicity in rat at 30 mg/kg, po after 2 hrs by rotarod test; assay type: toxicity, organism-based; details: in vivo
[6] = tested on: Mus musculus; test: Neurotoxicity in mouse at 30 mg/kg, ip after 4 hrs by rotarod test; assay type: toxicity, organism-based; details: in vivo; method in brief: as §1
[7] = tested on: Rattus norvegicus; test: Neurotoxicity in rat at 30 mg/kg, po after […] by rotarod test; assay type: toxicity, organism-based; details: in vivo
[8] = tested on: Mus musculus; test: Neurotoxicity in mouse at 30 mg/kg, ip after 2 hrs by rotarod test; assay type: toxicity, organism-based; details: in vivo
[9] = tested on: Rattus norvegicus; test: Neurotoxicity in rat at 30 mg/kg, ip after […] by rotarod test; assay type: toxicity, organism-based; details: in vivo
[10] = tested on: Rattus norvegicus; test: Neurotoxicity in rat at 30 mg/kg, po after 4 hrs by rotarod test; assay type: toxicity, organism-based; details: in vivo
[11] = tested on: Mus musculus; test: Neurotoxicity in mouse at 100 mg/kg, ip after 0.5 hrs by rotarod test; assay type: toxicity, organism-based; details: in vivo; method in brief: as §1
[12] = tested on: Rattus norvegicus; test: Neurotoxicity in rat at 30 mg/kg, ip after 1 hr by rotarod test; assay type: toxicity, organism-based; details: in vivo
[13] = tested on: Rattus norvegicus; test: Neurotoxicity in rat at 30 mg/kg, ip after 2 hrs by rotarod test; assay type: toxicity, organism-based; details: in vivo
[14] = tested on: Mus musculus; test: Neurotoxicity in mouse at 30 mg/kg, ip after 0.5 hrs by rotarod test; assay type: toxicity, organism-based; details: in vivo; method in brief: as §1
[15] = tested on: Rattus norvegicus; test: Neurotoxicity in rat at 30 mg/kg, ip after 0.5 hrs by rotarod test; assay type: toxicity, organism-based; details: in vivo
[16] = tested on: Vibrio harveyi; test: Antimutagenic activity against Vibrio harveyi BB7XM assessed as inhibition of NQNO-induced mutagenicity after 48 hrs; assay type: functional
Method in brief: (§2)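 V. harveyi cultures grown exponentially to A600 0.1 at 30 °C, exposed to test compound for 15 min, then to NQNO, and grown on to A600 0.3–0.4. 5 × 10⁶ cells plated on BOSS agar with neomycin (100, final). Neomycin-resistant colonies counted after 48 h at 30 °C. Result given as % inhibition of NQNO mutagenicity; three independent repeats.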

[17] = tested on: Mus musculus; test: Neurotoxicity in mouse at 40 mg/kg, ip after […] by rotarod test; assay type: toxicity, organism-based; details: in vivo
[18] = tested on: Mus musculus; test: Neurotoxicity in mouse at 20 mg/kg, ip after 2 hrs by rotarod test; assay type: toxicity, organism-based; details: in vivo
[19] = tested on: Mus musculus; test: Neurotoxicity in mouse at 20 mg/kg, ip after 0.5 hrs by rotarod test; assay type: toxicity, organism-based; details: in vivo
[20] = tested on: Vibrio harveyi; test: Mutagenicity in Vibrio harveyi BB7X assessed as number of colonies after 48 hrs (reference value: 15 to 16 no_unit); assay type: ADME, organism-based; details: in vivo
Method in brief: (§3)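 Vibrio harveyi mutagenicity test: test compound was added to exponentially growing cultures (A600 = 0.1, 30 °C) and grown to OD600 0.3–0.4. Then 5 × 10^6 cells were plated on BOSS agar with neomycin (final 100 µg/mL) and incubated 48 h at 30 °C. Neomycin-resistant colonies were counted. Triplicate; controls were water, DMSO and NQNO 40 ng/mL.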

[21] = tested on: Vibrio harveyi; test: Antimutagenic activity against Vibrio harveyi BB7 assessed as inhibition of NQNO-induced mutagenicity after 48 hrs; assay type: functional; method in brief: as §2
[22] = tested on: Mus musculus; test: Anticonvulsant activity in ip dosed mouse assessed as protection against maximal electric shock-induced seizures measured after […]; assay type: functional
[23] = tested on: Vibrio harveyi; test: Antimutagenic activity against Vibrio harveyi BB7M assessed as inhibition of NQNO-induced mutagenicity after 48 hrs; assay type: functional; method in brief: as §2
[24] = tested on: Mus musculus; test: Neurotoxicity in mouse at 40 mg/kg, ip after 1 hr by rotarod test; assay type: toxicity, organism-based; details: in vivo
[25] = tested on: Mus musculus; test: Neurotoxicity in mouse at 40 mg/kg, ip after 2 hrs by rotarod test; assay type: toxicity, organism-based; details: in vivo
[26] = tested on: Mus musculus; test: Neurotoxicity in mouse at 20 mg/kg, ip after 1 hr by rotarod test; assay type: toxicity, organism-based; details: in vivo
[27] = tested on: Vibrio harveyi; test: Mutagenicity in Vibrio harveyi BB7 assessed as number of colonies after 48 hrs (reference value: 13 to 14 no_unit); assay type: ADME, organism-based; details: in vivo; method in brief: as §3
[28] = in vitro; details: mouse, liver microsomes
[29] = in vitro; details: mouse, liver microsomes; remark: listed apart in the source
[30] = tested on: Vibrio harveyi; test: Mutagenicity in Vibrio harveyi BB7XM assessed as number of colonies after 48 hrs (reference value: 14 no_unit); assay type: ADME, organism-based; details: in vivo; method in brief: as §3
[31] = tested on: Vibrio harveyi; test: Mutagenicity in Vibrio harveyi BB7M assessed as number of colonies after 48 hrs (reference value: 13 to 14 no_unit); assay type: ADME, organism-based; details: in vivo; method in brief: as §3
[32] = Neurotoxicity in ip dosed mouse after […] by rotarod test; assay type: toxicity, organism-based; details: in vivo
[33] = Retention time of the compound in mouse liver microsomes at 20 uM preincubated for 15 mins followed by addition of NADPH-regenerating system measured after 5 to 90 mins by […] analysis; assay type: ADME
Method in brief: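 Mouse liver microsomes (0.4 mg/mL) with test compound (20 µM) in 100 mM potassium phosphate, pH 7.4, were preincubated 15 min at 37 °C. An NADPH-regenerating system was then added and incubation ran 5–90 min at 37 °C. Levallorphan (20 µM) served as internal standard, and reactions were quenched with perchloric acid. The supernatant was analysed by UPLC/MS. Duplicate incubations.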

[34] = tested on: Mus musculus; test: Neurotoxicity in mouse at 20 mg/kg, ip after […] by rotarod test; assay type: toxicity, organism-based; details: in vivo
[35] = tested on: Mus musculus; test: Neurotoxicity in mouse at 40 mg/kg, ip after 4 hrs by rotarod test; assay type: toxicity, organism-based; details: in vivo
[36] = tested on: Mus musculus; test: Neurotoxicity in mouse at 20 mg/kg, ip after 4 hrs by rotarod test; assay type: toxicity, organism-based; details: in vivo
[37] = tested on: Rattus norvegicus; test: Toxicity in pilocarpine-induced status epilepticus Sprague-Dawley rat assessed as death at 100 mg/kg, ip after […]; assay type: organism-based; details: in vivo
[38] = tested on: Mus musculus; test: Anticonvulsant activity in ip dosed mouse assessed as protection against subcutaneous pentylenetetrazol-induced seizures measured after […]; assay type: functional

**Q.** Which Activity [1] does the source give for `Cc1cccc(C)c1OCCOCCN[C@@H](C)CO.Cl` here?
**A.** The Activity was “Non-toxic”.

**Q.** And the Activity [2]?
**A.** Its Activity is “Toxic”.

**Q.** What about the Activity [3] of the same molecule?
**A.** Its Activity is “Non-toxic”.

**Q.** What about the Activity [4] of the same molecule?
**A.** The Activity was “Non-toxic”.

**Q.** What about the Activity [5] of the same molecule?
**A.** Its Activity is “Non-toxic”.

**Q.** What about the Activity [6] of the same molecule?
**A.** Its Activity is “Non-toxic”.

**Q.** What about the Activity [7] of the same molecule?
**A.** Its Activity is “Non-toxic”.

**Q.** What about the Activity [8] of the same molecule?
**A.** The Activity was “Non-toxic”.

**Q.** What about the Activity [9] of the same molecule?
**A.** Its Activity is “Non-toxic”.

**Q.** And the Activity [10]?
**A.** Its Activity is “Non-toxic”.

**Q.** And the Activity [11]?
**A.** The Activity was “Non-toxic”.

**Q.** And the Activity [12]?
**A.** The Activity was “Non-toxic”.

**Q.** What about the Activity [13] of the same molecule?
**A.** Its Activity is “Non-toxic”.

**Q.** What about the Activity [14] of the same molecule?
**A.** Its Activity is “Non-toxic”.

**Q.** And the Activity [15]?
**A.** Its Activity is “Non-toxic”.

**Q.** For `Cc1cccc(C)c1OCCOCCN[C@@H](C)CO`, which “inhibition (INH)” value [16] is on record?
**A.** The value was 5%.

**Q.** What about the Activity [17] of the same molecule?
**A.** The Activity was “Toxic”.

**Q.** What about the Activity [18] of the same molecule?
**A.** The Activity was “Non-toxic”.

**Q.** What about the Activity [1] of the same molecule?
**A.** Its Activity is “Non-toxic”.

**Q.** And the Activity [19]?
**A.** Its Activity is “Non-toxic”.

**Q.** What about the Activity [20] of the same molecule?
**A.** Its Activity is 22.

**Q.** What about the Activity [2] of the same molecule?
**A.** The Activity was “Toxic”.

**Q.** And the “inhibition (INH)” value [21]?
**A.** Its value is 70%.

**Q.** What about the ED50 [22] of the same molecule?
**A.** Its ED50 is 11.3 mg/kg.

**Q.** And the Activity [3]?
**A.** Its Activity is “Non-toxic”.

**Q.** What about the Activity [4] of the same molecule?
**A.** The Activity was “Non-toxic”.

**Q.** What about the “inhibition (INH)” value [23] of the same molecule?
**A.** The value was 69%.

**Q.** What about the Activity [24] of the same molecule?
**A.** Its Activity is “Non-toxic”.

**Q.** And the Activity [25]?
**A.** The Activity was “Non-toxic”.

**Q.** And the Activity [26]?
**A.** Its Activity is “Non-toxic”.

**Q.** And the Activity [5]?
**A.** The Activity was “Non-toxic”.

**Q.** What about the Activity [6] of the same molecule?
**A.** The Activity was “Non-toxic”.

**Q.** What about the Activity [27] of the same molecule?
**A.** The Activity was 15.

**Q.** And the Activity [7]?
**A.** Its Activity is “Non-toxic”.

**Q.** And the microsomal CLint at 20 µM [28]?
**A.** The microsomal CLint at 20 µM was 47 µL/min/mg.

**Q.** And the Activity [9]?
**A.** Its Activity is “Non-toxic”.

**Q.** And the half-life at 20 µM [29]?
**A.** The half-life at 20 µM was 37 min.

**Q.** And the Activity [30]?
**A.** Its Activity is 18.

**Q.** And the Activity [31]?
**A.** The Activity was 26.

**Q.** And the Activity [10]?
**A.** Its Activity is “Non-toxic”.

**Q.** What about the Activity [11] of the same molecule?
**A.** The Activity was “Toxic”.

**Q.** What about the TD50 at […] [32] of the same molecule?
**A.** Its TD50 at […] is 39.2 mg/kg.

**Q.** What about the Retention_time [33] of the same molecule?
**A.** Its Retention_time is 3.8 min.

**Q.** And the Activity [34]?
**A.** Its Activity is “Non-toxic”.

**Q.** What about the Activity [12] of the same molecule?
**A.** Its Activity is “Non-toxic”.

**Q.** And the Activity [35]?
**A.** The Activity was “Non-toxic”.

**Q.** And the Activity [13]?
**A.** Its Activity is “Non-toxic”.

**Q.** What about the Activity [36] of the same molecule?
**A.** Its Activity is “Non-toxic”.

**Q.** What about the Activity [37] of the same molecule?
**A.** The Activity was “Non-toxic”.

**Q.** And the Activity [15]?
**A.** The Activity was “Non-toxic”.

**Q.** What about the ED50 [38] of the same molecule?
**A.** The ED50 was greater than 43 mg/kg.
